Measured values from article PMC3166626 (Nature immunology, 2010).
Entries after “also recorded” stand apart in the source; their conditions may differ.

What was measured:
[1] = test system: T cell clone BDC-2.5; assay: IFN-γ response of T cell clone BDC-2.5; assay type: cell-based, NOD mouse; conditions: ChgA-derived peptides 5–500 μM; two experiments, single measurements (Fig. 6a,c)
Summary of the method: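 Cultures held 2 × 10⁴ BDC-2.5 T cells and 2.5 × 10⁴ NOD peritoneal exudate cells as I-A^g7 APCs. Chromogranin A-derived peptides were added at 5–500 μM. Controls were beta cell tumor membrane preparation, a positive mimotope peptide and an irrelevant moth cytochrome c peptide. IFN-γ was measured by specific ELISA. Two experiments, single measurement per concentration. Stimulatory capacity was calculated relative to the reference peptide.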

[2] = test system: I-A^g7; assay: Peptide binding to I-A^g7; parameters: species or system NOD mouse; conditions: inhibition of bio-pHEL (11 μM) binding to soluble I-A^g7, pH 5.6, overnight, 21°C, ELISA; average of two experiments (Fig. 6b,c)
Summary of the method: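 Soluble I-A^g7 carrying covalently linked pHEL, thrombin-treated to cleave the peptide linker. Diluted in PBS, captured on OX6-coated wells, washed. Bound probe detected with alkaline phosphatase–Extravidin and […]. Controls: mimotope peptide (positive), I-E^k-binding moth cytochrome c peptide (negative). Reported as percent of uninhibited probe binding.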

[3] = test system: BDC T cell clones; assay: In vitro activation of the BDC T cell clones; assay type: cell-based, NOD mouse
Summary of the method: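 The three BDC clones (2 × 10⁴ responder cells each) were cultured with 2.5 × 10⁴ NOD peritoneal exudate cells as APCs. Soluble synthetic test peptides were titrated alongside a mimotope peptide and beta cell tumor membrane preparation as the control antigen. IFN-γ (ng/ml) was measured by specific ELISA. At least two separate experiments, single measurement at each peptide concentration.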

[4] = test system: BDC T cell clones; conditions: presented in the context of I-A^g7; cited from earlier work

Row | Substance | Stimulatory activity on BDC-2.5 (IFN-γ response) [1] | Binding to I-A^g7 [2] | also measured
1 | ED9: WD5 extended by the same 4 amino acids at the N-terminus (EDKRWSRMD) | failed to stimulate BDC-2.5 | did not bind to I-A^g7 | 
2 | EE18: WE14 extended by 4 amino acids at the N-terminus (EDKRWSRMDQLAKELTAE) | eliminated the BDC-2.5 response | no effect on I-A^g7 binding | 
3 | RLGLWVRME [pS3] |  |  | Potency in activating the BDC clones relative to WE14 ([3]; pS3 vs synthetic WE14): at least 1000 fold
4 | WA8: C-terminal truncation of WE14 (WSRMDQLA) | decreasing stimulatory activity |  | 
5 | WL11: WE14 truncated by 3 C-terminal amino acids (WSRMDQLAKEL) | decreasing stimulatory activity | reduced binding to a level indistinguishable from the negative control peptide | 
6 | WSRMD [WD5] | lacked any stimulatory activity |  | 
7 | WSRMDQLAKELTAE [WE14] |  | bound to I-A^g7, although not nearly as well as the pS3 mimotope; also recorded: bound I-A^g7 | Activation of the BDC T cell clones ([3]; in vitro, presented by I-A^g7 APCs): activated the ChgA-specific T cell clones in vitro; also recorded: potently stimulated all three of the BDC clones; also recorded: the clones were activated; Potency relative to beta cell (tumor) antigen preparation ([3]; synthetic WE14 vs β-Mem): considerably less potent than the antigen preparation from the beta cell adenoma tumor
8 | insulin: insulin, to which the BDC clones are not responsive |  |  | Response of BDC clones in vitro [4]: not responsive
